Bioassay records: PubChem BioAssay, The Scripps Research Institute Molecular Screening Center
S1P3 agonist: S1P3 (human) receptor agonism. Q99500. S1P3 NFAT-BLA reporter cells, FRET ratio; relative to 1 µM S1P, basal subtracted. activation, % at 4.5 µM. 60,000 compounds, 0.1% hits;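 active = activation above the screen-wide mean plus 3 SD, cut at about 4.5% in these data, passing the limit was not always enough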
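Assay system: CHO cells stably expressing human S1P3, Gα16 and NFAT-β-lactamase reporter. Timing: overnight plating, 4 h compound 37 °C, 2 h substrate RT. Signal: β-lactamase FRET emission ratio 460/535 nm. Measure: percent activation versus median 1 µM S1P response, basal-subtracted, per plate. Repeats: primary screen single test, confirmation screen in triplicate.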
5HT1E antag: 5-HT1E (human) receptor antagonism; CHO 5-HT1E Ga15 NFAT-bla reporter, FRET, antagonist; inhibition, % at 6 µM; 65,000 compounds, 0.99% hits; P28566;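 active = inhibition above a set limit, the mean inhibition across every tested compound plus 3 SD, cut at about 29% in these data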;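 also: signal is the 460 over 535 nm emission ratio of beta-lactamase substrate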
HTR1A agonist: 5-HT1a (human) receptor agonism. CHO 5-HT1a Ga15 NFAT-bla reporter, FRET ratio; 0% basal, 100% maximal reference agonist. activation, % at 10 µM. 65,000 compounds, 0.56% hits. AID 567;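 active = activation above the screen-wide mean activation plus 3 SD, cut at about 19% in these data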
S1P1 ag-PAM: S1P1 (human) agonism or agonism potentiation. 56,000 compounds, 0.57% hits. S1P1 CRE-bla cells, forskolin, beta-lactamase FRET, potentiator mode; S1P1 agonist co-added at EC20, 2 nM; 100% = saturating reference agonist, 0% = basal. AID 449. activation, % at 9.5 µM;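 active = activation above a cutoff set at the mean activation of all tested compounds plus 3 SD, cut at about 54% in these data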;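 also: forskolin at 4 µM as EC80 and the EC20 agonist is SEW2871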
Target sequence (P21453 whole entry, looked up): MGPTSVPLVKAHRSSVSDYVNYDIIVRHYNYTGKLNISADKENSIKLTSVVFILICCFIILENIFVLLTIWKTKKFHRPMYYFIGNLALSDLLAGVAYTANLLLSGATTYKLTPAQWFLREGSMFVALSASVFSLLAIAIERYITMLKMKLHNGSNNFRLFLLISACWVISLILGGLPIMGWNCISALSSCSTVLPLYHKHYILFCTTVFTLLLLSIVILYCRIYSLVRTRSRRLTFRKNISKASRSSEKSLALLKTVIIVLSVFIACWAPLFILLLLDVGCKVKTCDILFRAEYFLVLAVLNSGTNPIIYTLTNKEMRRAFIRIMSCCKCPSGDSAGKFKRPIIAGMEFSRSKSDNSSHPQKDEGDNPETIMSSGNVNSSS
HTR1E agonist: agonists of human 5-HT1E serotonin receptor | activation, % at 6 µM | CHO 5-HT1E Ga15 NFAT-bla reporter, FRET; 0% DMSO wells, 100% control agonist wells | AID 574 | 65,000 compounds, 0.69% hits | P28566;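 active = activation above a set limit, the screen-wide mean activation plus 3 SD, cut at about 8.5% in these data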
5HT1a antag: blocks the human serotonin 5-HT1a receptor; P08908; CHO 5-HT1a Ga15 NFAT-bla reporter, antagonist mode; inhibition, % at 10 µM; 62,000 compounds, 0.68% hits;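 active = inhibition above the mean of all tested compounds plus 3 SD, cut at about 43% in these data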;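 also: receptor stimulated by 5-CT agonist at 100 nM near EC80; beta-lactamase reporter measured by ratiometric fluorescence of a cleavable substrate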
Of the large screens only hits and unclear results are named; the others gave an inactive call. Sampled rows, rich in hits. Any-hit rate of the full collection: about 3%.

Cc1ccc(NC(=O)Cn2nnc(C(=O)Nc3ccc(C)c(C)c3)c2N)cc1	5HT1E antag 36.5 (no result: S1P3 agonist, S1P1 ag-PAM)
Cc1cc(=O)oc2cc(OCC(O)CN3CCN(c4ccccc4)CC3)ccc12 (centres undefined)	5HT1a antag 45.9
Cc1noc(C)c1CSc1nnc2n(-c3ccccc3)c(=O)c3ccccc3n12	none
Fc1ccc(Cn2nnnc2CN2CCN(C3CCCC3)CC2)cc1	none
COC(=O)CCCCC(=O)C1C(=O)CC(C)(C)C(C(=O)OC)C1=O (centres undefined)	HTR1A agonist 24.0 (no result: S1P1 ag-PAM)
CC(C)C[C@H](N)c1nnc(S(=O)(=O)Cc2ccc(F)cc2)o1	5HT1E antag 43, 5HT1a antag 88
CCCOc1cccc(C(=O)N(Cc2cccs2)C2CCS(=O)(=O)C2)c1 (centres undefined)	none
Cc1cccc(N2CCN(C(=O)CCn3c(=O)[nH]c4ccccc4c3=O)CC2)c1C	none
On1onc2c3cc(-c4ccccc4)nc3ccc21	5HT1E antag 33.0, 5HT1a antag 49.6 (no result: S1P1 ag-PAM)
COc1ccc2c(c1)sc1nc(-c3ccccc3)cn12	5HT1E antag 75.0, 5HT1a antag 64.6
O=C(O)c1cc2ccc3ccccc3c2[nH]1	none (no result: S1P3 agonist, S1P1 ag-PAM)
CC1=CC(C)(C)Nc2ccc(OC(=O)c3ccco3)cc21	5HT1E antag 51, HTR1A agonist 25
CCC1c2ccc(C)n2CCN1C(=O)Nc1ccc(F)cc1 (centres undefined)	none
O=C(Nc1ccc2c(c1)OCO2)c1cccc2c1C(=O)N(Cc1cccnc1)C2	none
O=C1CSC(c2ccccc2F)N1CCN1CCCCC1 (centres undefined)	none
C=CCN(C)CCCNC(=O)/C=N/O	none (no result: 5HT1a antag)
CCOC(=O)C1=C(C)NC(=O)NC1c1ccc(OCC(=O)Nc2ccccc2)c(OC)c1 (centres undefined)	HTR1E agonist 89
CCOC(=O)c1oc2ccccc2c1NC(=O)COc1cccc(OC)c1	none
Cc1nc(=O)c(-c2ccccc2)c(C)n1-c1ccccc1O	none
CC(C)(C)N1C(=O)Cc2c1nc(N)c1c(N)nc(N3CCCCC3CO)c(C#N)c21 (centres undefined)	5HT1E antag 34, 5HT1a antag 53
CCN1C(=O)c2ccccc2S(=O)c2ccc(C(=O)NC3CC3)cc21 (centres undefined)	none
CCN(CC(=O)Nc1ccc(OC)c(OC)c1)S(=O)(=O)c1ccc(C)cc1	HTR1A agonist 22.1 (no result: S1P1 ag-PAM)
Cc1cc(C)nc(/N=C(\N)C2=C(O)CC(C)(C)CC2=O)n1	none
COc1cccc(N2CCN(c3ncnc4c3[nH]c3ccc(F)cc34)CC2C)c1 (centres undefined)	5HT1E antag 104, S1P1 ag-PAM 115 (no result: 5HT1a antag)
CC1(C)CC(=O)c2cc(OCC(=O)NCc3cccnc3)ccc2O1	none
Cc1cccc(NC(=O)C2CCCN(c3nc(C)cc(C)n3)C2)c1 (centres undefined)	HTR1E agonist 13
COc1cc(NC(=O)c2cc3c(C)nc4ccccc4c3o2)cc(OC)c1OC	none
Cc1cc(=O)oc2cc(OCC(=O)N3CCCC(C)C3)ccc12 (centres undefined)	none
COc1ccc(Cl)cc1NC(=O)c1ccco1	HTR1E agonist 23
CC(=O)C(Sc1nn(C)c(=S)s1)C(=O)Nc1ccccc1 (centres undefined)	none
N#Cc1nc(-c2ccco2)oc1NCCc1ccccc1	none
CC(=O)Nc1cc(OC(C)=O)c2nonc2c1OC(C)=O	5HT1E antag 103.2, S1P1 ag-PAM 98.5, 5HT1a antag 78.5
CCCC(=O)c1ccc(N2CCN(C(=O)c3ccccc3Br)CC2)c(F)c1	S1P1 ag-PAM 98
COc1cccc(C(=O)NCc2nnc(SCC(=O)Nc3nccs3)n2-c2cccc(C)c2)c1	none
CCOc1ccc(-c2nnc(-c3ccco3)o2)cc1OCC	S1P1 ag-PAM 99
Cn1nnc2cc(NC(=O)N3CC4(C)CC3CC(C)(C)C4)ccc21 (centres undefined)	none (no result: S1P1 ag-PAM)
O=C(CN1CCN(c2ccccc2)CC1)Nc1c(C(=O)C2CC2)oc2ccccc12	none
CCS(=O)(=O)N1CCN(c2cccc(C)c2C)CC1	none
O=S(=O)(CCSc1ccccn1)c1nc2ccccc2s1	S1P1 ag-PAM 88
O=C(CN(Cc1ccc(F)cc1)C(=O)CCC(=O)Nc1ccccn1)NCc1ccco1	none
CN=C(NC#N)SCC(=O)c1ccc(Cl)cc1Cl	S1P1 ag-PAM 82
O=C(Cn1ncn2c(cc3ccccc32)c1=O)NCCC1=CCCCC1	none
CCOC(=O)/C=C1\NC(C)(C)Cc2cc(OC)c(O)cc21	none
COc1ccc(OC)c(C2CC(=O)c3c([nH]c(C(=O)OC(C)C)c3C)C2)c1 (centres undefined)	5HT1E antag 87.3, 5HT1a antag 71.4
COc1cc2c(cc1OC)C1=C(C#N)CN(CC(=O)O)CN1CC2	5HT1E antag 32.7
O=C(Nc1cccc2cccnc12)c1cccnc1	HTR1A agonist 39 (no result: S1P1 ag-PAM)
Cc1ccccc1-n1c(SC(C)C(N)=O)nnc1-c1cccnc1 (centres undefined)	HTR1E agonist 27
Cc1noc(C)c1CSc1nc2ccccc2c(=O)n1-c1ccccc1	none
Cc1ccc2c(c1)C1OCCC1C1N2C(=O)C2C(C(=O)O)C3C=CC21O3 (centres undefined)	HTR1A agonist 20.5
O=S(=O)(CCSc1nc2ccccc2o1)c1nc2ccccc2s1	5HT1a antag 47
CCCCCOC(=O)NCC(O)c1ccccc1 (centres undefined)	none
COc1cc2[nH]c3c(N4CCN(c5ccc(Cl)cc5)CC4)ncnc3c2cc1OC	none
CC(C)OC(=O)CSc1nc(N)c(C#N)c(-c2cccs2)c1C#N	5HT1E antag 44
Cc1ccc(S(=O)(=O)N2CCCN(S(=O)(=O)c3ccc(C)cc3)CC2)cc1	HTR1E agonist 19 (no result: S1P1 ag-PAM)
Cc1ccccc1NS(=O)(=O)c1ccc2[nH]cc(C(=O)NCCCN3CCOCC3)c(=O)c2c1	none
COc1cccc(-n2c(SCC(=O)NCCC3=CCCCC3)nc3n[nH]c(C)c3c2=N)c1	none
COc1ccccc1N1CCN(CC(O)COc2ccc3c(C)cc(=O)oc3c2)CC1 (centres undefined)	5HT1a antag 88.1 (no result: S1P3 agonist, S1P1 ag-PAM)
Cc1ccc(S(=O)(=O)NC(C)C(=O)Nc2ccc(C(N)=O)cc2)cc1 (centres undefined)	none (no result: S1P1 ag-PAM)
COc1ccccc1N=c1oc2cc(O)ccc2cc1C(=O)NCC1CCCO1 (centres undefined)	HTR1A agonist 53.6, HTR1E agonist 14.7
CCOC(=O)c1ccc(NC(=O)COc2ccc(S(=O)(=O)NC(C)C)cc2)cc1	none
Oc1ccc(CNc2ccccc2F)c2cccnc12	none
COc1cccc(N2CCN(c3ncnc4c3[nH]c3ccccc34)CC2C)c1 (centres undefined)	5HT1E antag 91 (no result: 5HT1a antag)
COc1ccc(-c2cc(C(=O)N3CCN(C(c4ccccc4)c4ccccc4)CC3)no2)cc1OC	none
